For 30 compounds, RUmax and inhibition results are on record in ChEMBL document CHEMBL1142936, “Library synthesis and screening: 2,4-diphenylthiazoles and 2,4-diphenyloxazoles as potential novel prion disease therapeutics” (2007).

The structures appear in SMILES notation.

The target in assay [1] is Major prion protein (Homo sapiens) (UniProt P04156). Kind of assay: Binding affinity at human PrPC at 40 uM by SPR assay.
Assay [2] deals with Major prion protein (Mus musculus) (UniProt P04925). Briefly: Binding affinity at mouse PrPC at 40 uM by SPR assay.
Chain of Major prion protein (Mus musculus) (P04925 whole entry): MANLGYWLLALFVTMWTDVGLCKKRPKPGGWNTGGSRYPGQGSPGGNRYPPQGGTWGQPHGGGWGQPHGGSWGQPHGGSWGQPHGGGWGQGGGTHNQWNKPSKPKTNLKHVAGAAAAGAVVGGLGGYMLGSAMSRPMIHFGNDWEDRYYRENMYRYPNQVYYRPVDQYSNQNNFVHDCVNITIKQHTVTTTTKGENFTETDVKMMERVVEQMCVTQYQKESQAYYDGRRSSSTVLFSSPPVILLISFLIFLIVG
Assay [3] can be described thus: Inhibition of PrPSc formation in mouse SMB cells at 2.5 uM after 5 days […] relative to control. The class given is functional. The note with it: 120 h. The method, boiled down: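 Scrapie-infected SMB mouse cells seeded at 3 × 10⁴ per well, attached 24 h, then exposed 5 days to compound. DMSO stocks were 400× final, diluted 20-fold into Hank's salt solution, then 20-fold into medium. Lysates were dot-blotted at about 30-40 µg protein, guanidine thiocyanate treated, and probed with anti-PrP 6H4 with ECL detection. PrP^Sc was expressed relative to untreated control, as the mean of triplicates with standard deviation.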

Turning to `O=C(Nc1oc(-c2ccccc2)nc1-c1ccccc1)c1cc2ccccc2o1`, the RUmax in assay [1] came to 48.9%; in assay [2], 58%.

Turning to `O=C(Nc1oc(-c2ccccc2)nc1-c1ccccc1)c1ccc(F)cc1`, the RUmax in assay [1] and in assay [2] was 0% in each case.

As to `O=C(Nc1sc(-c2ccccc2)nc1-c1ccccc1)C(F)(F)F`, the RUmax in assay [1] amounted to 9.5%; in assay [2], 18.7%. Moreover, at 2.5 µM the inhibition in assay [3] was 13.7%.

Consider `O=C(Nc1oc(-c2ccccc2)nc1-c1ccccc1)c1ccco1`, for which the RUmax in assay [1] worked out at 3.8%; in assay [2], 0%.

For the compound `Cc1ccc(C(=O)Nc2sc(-c3ccccc3)nc2-c2ccccc2)s1`, the figures for the RUmax in assay [1] and in assay [2] were 19.8% and 0%, respectively.

Turning to `O=C(Nc1oc(-c2ccccc2)nc1-c1ccccc1)C1CC1`, the RUmax in assay [1] and in assay [2] was 0% in each case.

As for `O=C(Nc1oc(-c2ccccc2)nc1-c1ccccc1)c1ccc(C(F)(F)F)cc1`, the RUmax in assay [1] and in assay [2] was 0% throughout.

Turning to `O=C(Nc1oc(-c2ccccc2)nc1-c1ccccc1)c1ccncc1`, the RUmax in assay [1] and in assay [2] was 0% in each case.

For the compound `O=C(Nc1sc(-c2ccccc2)nc1-c1ccccc1)c1cccc(C(F)(F)F)c1`, the RUmax in assay [1] was determined as 65%; in assay [2] it was 0%.

On to `O=C(Nc1sc(-c2ccccc2)nc1-c1ccccc1)c1ccncc1`, for which the RUmax stood at 5% in assay [1] and 8.5% in assay [2].

On to `CC(C)(C)OC(=O)Nc1oc(-c2ccccc2)nc1-c1ccccc1`, for which the RUmax stood at 11.3% in assay [1] and 10.6% in assay [2].

Take `O=C(Nc1oc(-c2ccccc2)nc1-c1ccccc1)c1ccno1`: the RUmax stood at 18.3% in assay [1] and 21.7% in assay [2].

As for `O=C(Nc1oc(-c2ccccc2)nc1-c1ccccc1)c1ccc([N+](=O)[O-])o1`, the RUmax in assay [1] and in assay [2] was 0% in each case.

Take `O=C(Nc1sc(-c2ccccc2)nc1-c1ccccc1)c1ccco1`: the RUmax in assay [1] amounted to 6.5%; in assay [2] it was 8.4%.

With `CCCC(CCC)C(=O)Nc1sc(-c2ccccc2)nc1-c1ccccc1`, the RUmax in assay [1] and in assay [2] was 0% each time.

Consider `O=C(Nc1sc(-c2ccccc2)nc1-c1ccccc1)c1cc2ccccc2s1`, for which the results for the RUmax in assay [1] and in assay [2] were 21.1% and 0%, respectively.

As for `O=C(Nc1sc(-c2ccccc2)nc1-c1ccccc1)c1cccnc1`, the RUmax in assay [1] and in assay [2] was 0% throughout.

As to `O=C(Nc1oc(-c2ccccc2)nc1-c1ccccc1)c1ccc2ccccc2n1`, the RUmax in assay [1] and in assay [2] was 0% each time.

In the case of `O=C(Nc1sc(-c2ccccc2)nc1-c1ccccc1)c1ccccc1C(F)(F)F`, the RUmax in assay [1] and in assay [2] was 0% in each case.

With `COc1ccc(C(=O)Nc2oc(-c3ccccc3)nc2-c2ccccc2)cc1`, the RUmax in assay [1] and in assay [2] was 0% in each case.

`O=C(Nc1sc(-c2ccccc2)nc1-c1ccccc1)c1ccccc1`: the RUmax in assay [1] and in assay [2] was 0% each time.

`O=C(Nc1oc(-c2ccccc2)nc1-c1ccccc1)c1cccs1`: the RUmax in assay [1] came to 27.5%; in assay [2], 37.4%.

`O=C(Nc1sc(-c2ccccc2)nc1-c1ccccc1)C1CC1`: the RUmax in assay [1] and in assay [2] was 0% throughout.

On to `O=C(Nc1oc(-c2ccccc2)nc1-c1ccccc1)C(F)(F)F`, for which the RUmax in assay [1] worked out at 13.7%; in assay [2], 22%. Further, the inhibition at 2.5 µM in assay [3] was 35.1%.

On to `O=C(Nc1sc(-c2ccccc2)nc1-c1ccccc1)c1ccc(C(F)(F)F)cc1`, for which the RUmax in assay [1] and in assay [2] was 0% each time.

As to `O=C(Nc1sc(-c2ccccc2)nc1-c1ccccc1)c1ccno1`, the RUmax in assay [1] and in assay [2] was 0% each time.

As to `O=C(Nc1oc(-c2ccccc2)nc1-c1ccccc1)c1cc2ccccc2s1`, the values for the RUmax in assay [1] and in assay [2] were 48% and 59.6%, respectively.

`O=C(Nc1sc(-c2ccccc2)nc1-c1ccccc1)c1ccc([N+](=O)[O-])o1`: the RUmax in assay [1] and in assay [2] was 0% throughout.

With `O=C(Nc1oc(-c2ccccc2)nc1-c1ccccc1)c1cccnc1`, the results for the RUmax in assay [1] and in assay [2] were 37.3% and 40%, respectively.

As for `O=C(Nc1sc(-c2ccccc2)nc1-c1ccccc1)c1nc2ccccc2s1`, the RUmax in assay [1] is 40.1%; in assay [2], 0%.
